ChEMBL document CHEMBL1781993, “Synthesis and biological evaluation of novel 7-acyl homocamptothecins as Topoisomerase I inhibitors” (Eur J Med Chem, 2011)
Activity calls are given as the source filed them. The calls are words filed in the database; no cut-off is given here.

Tests used:
[1] = molecular target: T1, Topoisomerase I (Bos taurus) (UniProt Q2HPH0); assay: Inhibition of calf thymus topoisomerase 1-mediated relaxation of supercoiled pBR322 at 10 uM after 15 mins using ethidium bromide staining by UV transilluminator analysis
T1 sequence (whole entry): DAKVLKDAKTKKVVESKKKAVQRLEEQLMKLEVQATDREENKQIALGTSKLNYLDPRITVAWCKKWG
Outline: (§1)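 Topo I with DNA was reacted with compound at 37 °C for 15 min. Reactions were stopped with SDS (0.5% final), then 6× loading buffer (0.1 mM EDTA, 7% glycerol, 0.01% xylene cyanol FF, 0.01% bromophenol blue) was added. Products were separated by gel. Compound concentrations were 1, 10 and 50 µM, and a topo I plus DNA sample without drug served as reference.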

A549 = assay: Cytotoxicity against human A549 cells after 3 days by MTT assay; format: functional, cell-based; settings: A549, 72 h
Outline: (§2)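 After 3 days, MTT (5 mg/mL solution) was added and plates incubated a further 4 h. Formazan was dissolved in DMSO and absorbance read at 570 nm. Survival expressed as percentage of untreated control wells.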

MDA-MB-435 = assay: Cytotoxicity against human MDA-MB-435 cells after 3 days by MTT assay; format: functional, cell-based; settings: MDA-MB-435, 72 h; outline: as §2
HCT-116 = assay: Cytotoxicity against human HCT116 cells after 3 days by MTT assay; format: functional, cell-based; settings: HCT-116, 72 h; outline: as §2
[2] = molecular target: T1, Topoisomerase I (Bos taurus); assay: Inhibition of calf thymus topoisomerase 1-mediated relaxation of supercoiled pBR322 assessed as increase in cleavable complex level after 15 mins using ethidium bromide staining by UV transilluminator analysis; outline: as §1
[3] = molecular target: T1, Topoisomerase I (Bos taurus); assay: Inhibition of calf thymus topoisomerase 1-mediated relaxation of supercoiled pBR322 assessed as formation of nicked DNA at 1 to 50 uM after 15 mins using ethidium bromide staining by UV transilluminator; outline: as §1

## CCCCCCC(=O)c1c2c(nc3ccc(OC)cc13)-c1cc3c(c(=O)n1C2)COC(=O)CC3(O)CC (racemic)
[1]
  topoisomerase I inhibition (qualitative call): Active
A549
  IC50: 478 nM
MDA-MB-435
  IC50: 133 nM
HCT-116
  IC50: 317 nM

## CCC1(O)CC(=O)OCc2c1cc1n(c2=O)Cc2c-1nc1ccc(OC)cc1c2C(=O)c1ccc(Cl)cc1 (racemic)
A549
  IC50: 665 nM
MDA-MB-435
  IC50: 2090 nM
HCT-116
  IC50: 3020 nM

## CCCC(=O)c1c2c(nc3ccc(OC)cc13)-c1cc3c(c(=O)n1C2)COC(=O)CC3(O)CC (racemic)
A549
  IC50: 14100 nM
MDA-MB-435
  IC50: 198 nM
HCT-116
  IC50: 268 nM

## CCC1(O)CC(=O)OCc2c1cc1n(c2=O)Cc2c-1nc1ccc(OC)cc1c2C1CCCCC1 (racemic)
A549
  IC50: 657 nM
MDA-MB-435
  IC50: 76.1 nM
HCT-116
  IC50: 118 nM

## CCC(=O)c1c2c(nc3ccc(OC)cc13)-c1cc3c(c(=O)n1C2)COC(=O)CC3(O)CC (racemic)
A549
  IC50: 8960 nM
MDA-MB-435
  IC50: 63.3 nM
HCT-116
  IC50: 56 nM

## CCC1(O)CC(=O)OCc2c1cc1n(c2=O)Cc2c-1nc1ccc(OC)cc1c2C(=O)c1ccc(OC)cc1 (racemic)
A549
  IC50: 9250 nM
MDA-MB-435
  IC50: 16300 nM
HCT-116
  IC50: 2070 nM

## CCC1(O)CC(=O)OCc2c1cc1n(c2=O)Cc2c-1nc1ccc(OC)cc1c2C(=O)c1cc(C)cc(C)c1 (racemic)
A549
  IC50: 48000 nM
MDA-MB-435
  IC50: > 100000 nM
HCT-116
  IC50: 26300 nM

## CC[C@@]1(O)C(=O)OCc2c1cc1n(c2=O)Cc2cc3ccccc3nc2-1
[1]
  inhibition: Active
[2]
  inhibition: Dose-dependent effect

## CCC1(O)CC(=O)OCc2c1cc1n(c2=O)Cc2c-1nc1ccc(OC)cc1c2C(=O)C(C)C (racemic)
A549
  IC50: 2270 nM
MDA-MB-435
  IC50: 21.6 nM
HCT-116
  IC50: 404 nM

## CCC1(O)CC(=O)OCc2c1cc1n(c2=O)Cc2c-1nc1ccc(OC)cc1c2C(=O)c1ccc2ccccc2c1 (racemic)
A549
  IC50: > 100000 nM
MDA-MB-435
  IC50: > 100000 nM
HCT-116
  IC50: 22800 nM

## CCC1(O)CC(=O)OCc2c1cc1n(c2=O)Cc2c-1nc1ccc(OC)cc1c2C(=O)C1CCCCC1 (racemic)
A549
  IC50: 669 nM
MDA-MB-435
  IC50: < 1 nM
HCT-116
  IC50: 446 nM

## CCC1(O)CC(=O)OCc2c1cc1n(c2=O)Cc2c-1nc1ccc(OC)cc1c2C(=O)c1ccc(C)cc1 (racemic)
A549
  IC50: 3390 nM
MDA-MB-435
  IC50: 7170 nM
HCT-116
  IC50: 8170 nM

## CCCCC(=O)c1c2c(nc3ccc(OC)cc13)-c1cc3c(c(=O)n1C2)COC(=O)CC3(O)CC (racemic)
A549
  IC50: 7030 nM
MDA-MB-435
  IC50: 198 nM
HCT-116
  IC50: 277 nM

## CCC1(O)CC(=O)OCc2c1cc1n(c2=O)Cc2c-1nc1ccc(OC)cc1c2C(=O)c1ccc(F)cc1 (racemic)
A549
  IC50: 7790 nM
MDA-MB-435
  IC50: 15900 nM
HCT-116
  IC50: 13100 nM

## CCC1(O)CC(=O)OCc2c1cc1n(c2=O)Cc2c-1nc1ccc(OC)cc1c2C(=O)C1CC1 (racemic)
A549
  IC50: 2480 nM
MDA-MB-435
  IC50: 48.2 nM
HCT-116
  IC50: 5.93 nM

## CCC1(O)CC(=O)OCc2c1cc1n(c2=O)Cc2c-1nc1ccc(OC)cc1c2C(=O)c1ccco1 (racemic)
[1]
  topoisomerase I inhibition (qualitative call): Active
A549
  IC50: < 1 nM
[2]
  inhibition: Dose-dependent effect
MDA-MB-435
  IC50: 2.18 nM
HCT-116
  IC50: 294 nM
[3]
  inhibition: Active

## CCC1(O)CC(=O)OCc2c1cc1n(c2=O)Cc2c-1nc1ccc(OC)cc1c2C(=O)C1CCCC1 (racemic)
[1]
  topoisomerase I inhibition (qualitative call): Active
A549
  IC50: 430 nM
[2]
  inhibition: Dose-dependent effect
MDA-MB-435
  IC50: < 1 nM
HCT-116
  IC50: 2.17 nM
[3]
  inhibition: Active

## CC[C@@]1(O)C(=O)OCc2c1cc1n(c2=O)Cc2cc3c(CN(C)C)c(O)ccc3nc2-1 [TOPOTECAN]
A549
  IC50: 3160 nM
MDA-MB-435
  IC50: 448 nM
HCT-116
  IC50: 1100 nM

## CCC1(O)CC(=O)OCc2c1cc1n(c2=O)Cc2c-1nc1ccc(OC)cc1c2C(=O)c1ccccc1 (racemic)
A549
  IC50: 1770 nM
MDA-MB-435
  IC50: 2210 nM
HCT-116
  IC50: 2940 nM

## CCC1(O)CC(=O)OCc2c1cc1n(c2=O)Cc2c-1nc1ccc(OC)cc1c2C(=O)c1ccc(C(F)(F)F)cc1 (racemic)
[1]
  topoisomerase I inhibition (qualitative call): Active
A549
  IC50: 625 nM
MDA-MB-435
  IC50: 1480 nM
HCT-116
  IC50: 1910 nM

## CCC1(O)CC(=O)OCc2c1cc1n(c2=O)Cc2c-1nc1ccc(OC)cc1c2C(=O)c1cccs1 (racemic)
[1]
  topoisomerase I inhibition (qualitative call): Active
A549
  IC50: 607 nM
MDA-MB-435
  IC50: 1610 nM
HCT-116
  IC50: 2190 nM

## CCC1(O)CC(=O)OCc2c1cc1n(c2=O)Cc2c-1nc1ccc(OC)cc1c2C1CCCC1 (racemic)
[1]
  topoisomerase I inhibition (qualitative call): Active
A549
  IC50: 730 nM
MDA-MB-435
  IC50: 41.5 nM
HCT-116
  IC50: 71.4 nM
